The source made the active and inactive calls. The calls are words filed in the database; no cut-off is given here.
System: Trichomonas vaginalis
Assay: Inhibition of Trichomonas vaginalis uridine nucleoside ribohydrolase using 5-fluorouridine as substrate at 0.04 to 200 uM after 40 mins by NMR spectrometric analysis
In short: (§1)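 UNH at 80 nM in 50 mM potassium phosphate, 0.3 M KCl, pH 6.5, with 10% 2H2O. Test compounds added from DMSO solutions and mixed thoroughly. Reaction read at the 40 min time point. Screening was done at 50 μM in mixtures of three. IC50 determinations used final assay concentrations from 200 μM to 0.04 μM.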
For `O=C(O[C@@H]1Cc2c(O)cc(O)cc2O[C@@H]1c1cc(O)c(O)c(O)c1)c1cc(O)c(O)c(O)c1`, the inhibition was “Active”.
In the case of `CN[C@@H]1C[C@@H](c2ccc(Cl)c(Cl)c2)c2ccccc21` (relative stereo), the inhibition is reported as “Active”.
In the case of `CN(C)CCCN1c2ccccc2CCc2ccc(Cl)cc21`, the Active/inactive screening call is reported as “Active”.
For `Sc1ncnc2nc[nH]c12`, the Active/inactive screening call was “Active”.
In the case of `N[C@@H](C(=O)N[C@@H]1C(=O)N2C(C(=O)O)=C(CSc3c[nH]nn3)CS[C@H]12)c1ccc(O)cc1`, the Active/inactive screening call is reported as “Active”.
With `N[C@@H](C(=O)N[C@@H]1C(=O)N2C(C(=O)O)=C(Cl)CS[C@H]12)c1ccccc1` the Active/inactive screening call was “Active”.
In the case of `CC1=C(/C=C/C(C)=C/C=C/C(C)=C/C(=O)O)C(C)(C)CCC1`, the Active/inactive screening call is reported as “Active”.
In the case of `COC(=O)C1=C(C)NC(C)=C(C(=O)OCC(C)C)C1c1ccccc1[N+](=O)[O-]` (stereo unspecified), the Active/inactive screening call is reported as “Active”.
In the case of `CN(C)[C@@H]1C(O)=C(C(N)=O)C(=O)[C@@]2(O)C(O)=C3C(=O)c4c(O)cccc4[C@@](C)(O)[C@H]3[C@H](O)[C@@H]12`, the Active/inactive screening call is reported as “Active”.
For `CC(=O)Oc1ccccc1C(=O)Nc1ncc([N+](=O)[O-])s1`, the inhibition was “Active”.
In the case of `COCCCOc1ccnc(C[S+]([O-])c2nc3ccccc3[nH]2)c1C` (stereo unspecified) [RABEPRAZOLE], the Active/inactive screening call is reported as “Active”.
With `COc1ccnc(C[S+]([O-])c2nc3cc(OC(F)F)ccc3[nH]2)c1OC` (stereo unspecified) [PANTOPRAZOLE SODIUM] the Active/inactive screening call was “Active”.
For `CCOC(=O)C1=C(C)NC(C)=C(C(=O)OC)C1c1cccc([N+](=O)[O-])c1` (stereo unspecified), the Active/inactive screening call was “Active”.
For `CC1=C(/C=C/C(C)=C/C=C/C(C)=C\C(=O)O)C(C)(C)CCC1`, the Active/inactive screening call was “Active”.
With `Oc1ccc2c3c1O[C@H]1c4[nH]c5ccccc5c4C[C@@]4(O)[C@@H](C2)N(CC2CC2)CC[C@]314` the inhibition was “Active”.
For `Oc1cc2c(cc1O)[C@H]1c3ccccc3CN[C@@H]1CC2` (relative stereo), the Active/inactive screening call was “Active”.
In the case of `COC(=O)C1=C(C)NC(C)=C(C(=O)OC)C1c1ccccc1[N+](=O)[O-]`, the inhibition is reported as “Active”.
For `O=C1C(CC[S+]([O-])c2ccccc2)C(=O)N(c2ccccc2)N1c1ccccc1` (stereo unspecified), the Active/inactive screening call was “Active”.
In the case of `CCOC(=O)C1=C(COCCN)NC(C)=C(C(=O)OC)C1c1ccccc1Cl` (stereo unspecified), the inhibition is reported as “Active”.
In the case of `CCC1=C[C@@H]2CN(C1)Cc1c([nH]c3ccccc13)[C@@](C(=O)OC)(c1cc3c(cc1OC)N(C)[C@H]1[C@@](O)(C(=O)OC)[C@H](OC(C)=O)[C@]4(CC)C=CCN5CC[C@]31[C@@H]54)C2`, the Active/inactive screening call is reported as “Active”.
In the case of `COC(=O)C1=C(C)NC(C)=C(C(=O)OCCN(C)Cc2ccccc2)C1c1cccc([N+](=O)[O-])c1` (stereo unspecified), the Active/inactive screening call is reported as “Active”.
With `CNC1=Nc2ccc(Cl)cc2C(c2ccccc2)=[N+]([O-])C1` the inhibition was “Active”.
With `COc1ccc2[nH]c([S+]([O-])Cc3ncc(C)c(OC)c3C)nc2c1` (stereo unspecified) [OMEPRAZOLE] the Active/inactive screening call was “Active”.

Target: not listed separately
Assay: Inhibition of Trichomonas vaginalis uridine nucleoside ribohydrolase using 5-fluorouridine as substrate after 40 mins by NMR spectrometric analysis
In short: as §1
In the case of `COCCCOc1ccnc(C[S+]([O-])c2nc3ccccc3[nH]2)c1C` (stereo unspecified) [RABEPRAZOLE], the IC50 is reported as 300 nM.
`COc1ccnc(C[S+]([O-])c2nc3cc(OC(F)F)ccc3[nH]2)c1OC` (stereo unspecified) [PANTOPRAZOLE SODIUM] gave an IC50 of 14500 nM.
In the case of `COc1ccc2[nH]c([S+]([O-])Cc3ncc(C)c(OC)c3C)nc2c1` (stereo unspecified) [OMEPRAZOLE], the IC50 is reported as 2300 nM.

Source: ChEMBL document CHEMBL3112434, “Identification of proton-pump inhibitor drugs that inhibit Trichomonas vaginalis uridine nucleoside ribohydrolase” (Bioorg Med Chem Lett, 2014)
